In ChEMBL document CHEMBL1138379, “Syntheses of F-18 labeled fluoroalkyltyrosine derivatives and their biological evaluation in rat bearing 9L tumor” (Bioorg Med Chem Lett, 2007) one finds Ratio, Drug uptake and logP data, which are given here for four molecules.

The nature of series [1]: Ratio of biodistribution in tumor to brain in Fisher 344 rat bearing 9L tumor after 60 mins. The format is ADME, organism-based. Conditions: in vivo, 1 h. In short, it runs like this:
(§1)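 9L tumor cells (5 × 10^6) inoculated into Fisher 344 rats, used 14-18 days later. Rats anesthetized with ethyl ether, given ~3.7 MBq [18F] tracer in 100 µL PBS via tail vein, sacrificed with ether at set times (10-120 min). Tissues dissected, weighed and gamma-counted. Values are %ID/g, mean ± SD, n = 4. Ratios taken from tissue uptake.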

Series [2] has as its system Blood. Description: Biodistribution in blood of Fisher 344 rat bearing 9L tumor after 60 mins. The series is classed as ADME, organism-based. Conditions: in vivo, 1 h. The method, boiled down: as §1
Series [3] can be described thus: Partition coefficient, log P of the compound. The series is classed as physicochemical. The conditions noted are these: octanol/water. The method, boiled down:
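Shake-flask partition between 2.0 mL 1-octanol and 2.0 mL water. 10 µL of HPLC-purified radiotracer added, mixed 2 min at room temperature. Radioactivity counted in 300 µL of each phase to give log P.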

Series [4] relates to Lung. Put plainly: Biodistribution in lung of Fisher 344 rat bearing 9L tumor after 30 mins. The series is classed as ADME, organism-based. Conditions: in vivo, 0.5 h. In short, it runs like this:
as §1

The subject of series [5] is Femur. Description: Biodistribution in femur of Fisher 344 rat bearing 9L tumor after 60 mins. The series is classed as ADME, organism-based. Conditions: in vivo, 1 h. The method, boiled down:
as §1

In the case of `NC(Cc1ccc(O)c(CCC[18F])c1)C(=O)O` (stereo not given), the Ratio in series [1] was 4.05. The Drug uptake is given as 0.64 % ID/g in series [2], 0.78 % ID/g in series [4] and 1.45 % ID/g in series [5]. In series [3], the logP (commonly the decadic logarithm of the partition coefficient of the neutral form, usually between octanol and water) is -1.07.
Take `COc1ccc(CC(N)C(=O)O)cc1CC[18F]` (stereo not given): the Ratio in series [1] came out at 1.9. Also, the Drug uptake worked out at 0.25 % ID/g in series [2], 0.37 % ID/g in series [4] and 0.22 % ID/g in series [5]. Further, the logP in series [3] was -0.75.
On to `NC(Cc1ccc(O)c(CC[18F])c1)C(=O)O` (stereo not given), for which, in series [1], the Ratio is reported as 2.92. Further, the Drug uptake was 0.06 % ID/g in series [2], 0.12 % ID/g in series [4] and 0.76 % ID/g in series [5]. In series [3], the logP is -1.37.
Consider `COc1ccc(CC(N)C(=O)O)cc1CCC[18F]` (stereo not given), for which the Ratio in series [1] turned out to be 2.6. For the same molecule, the Drug uptake in series [2] was determined as 0.24 % ID/g; in series [4], 0.34 % ID/g; in series [5] it was 0.18 % ID/g. The logP in series [3] was -0.29.
